Screening data (PubChem BioAssay)
HSP90 refold inh = inhibitors of HSP90 luciferase refolding in rabbit reticulocyte lysate; inhibition, % at 5.6 µM; 290,000 compounds, 0.91% hits; luciferase refolding luminescence, 3 h; AID 1789;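 active means inhibition above the screen-wide mean plus 3 SD, computed separately per campaign, cut at about 16% in these data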;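 further: 0% = DMSO wells and 100% = 60 µM geldanamycin wells; inhibitors lower the luminescence because luciferase stays unfolded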
SENP7 inh = blocks the human protease SENP7; 330,000 compounds, 1.5% hits; AID 434973; recombinant SENP7, Z-RLRGG-aminoluciferin luminescence, 40 min; inhibition, % at 5 µM;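 active means inhibition above about 50% at the single test dose, limit read from the data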;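 further: plate controls were DMSO with enzyme for no effect and no enzyme buffer wells for full effect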
SENP6 block = blocks the human protease SENP6; Recombinant SENP6 catalytic domain, aminoluciferin luminescence; inhibition, % at 10 µM; 330,000 compounds, 1.8% hits; AID 2599;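 active means inhibition above about 50% at the single tested dose, limit read from the data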;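 further: plate controls were DMSO wells with enzyme for no effect and DMSO wells lacking enzyme for full effect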
SENP8 block-1 = SENP8 protease inhibition. 330,000 compounds, 1.2% hits. inhibition, % at 10 µM. Q96LD8. purified SENP8, Z-RLRGG-aminoluciferin cleavage, luminescence. AID 2540; in the data active means inhibition above about 50%
Target sequence (Q96LD8 whole entry, looked up): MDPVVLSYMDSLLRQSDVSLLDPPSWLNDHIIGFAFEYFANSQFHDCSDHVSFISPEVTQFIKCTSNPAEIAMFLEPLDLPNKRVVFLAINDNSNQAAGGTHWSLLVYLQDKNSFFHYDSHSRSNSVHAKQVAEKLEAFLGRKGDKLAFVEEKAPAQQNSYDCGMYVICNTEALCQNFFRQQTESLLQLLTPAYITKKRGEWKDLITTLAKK
SENP1 inh = SENP1 (human) catalytic domain inhibition. recombinant SENP1 catalytic domain, CyPet-SUMO1-YPet FRET cleavage. inhibition, % at 10 µM. 360,000 compounds, 0.21% hits. Q9P0U3. AID 624204;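 active means inhibition at least 30% at 10 µM, raw YFP signal under a set limit, fluorescence ratio 0.5 to 1.5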;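 further: 0% = enzyme with DMSO and 100% = no enzyme wells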
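System: Recombinant human SENP1 catalytic domain, His6-tagged | Incubation: Enzyme reaction for 50 min at room temperature, dark | Medium: Tris pH 8 with BME, BSA, NP40 and catalase | Also added: 25 nM SUMO1 FRET substrate | Compound: 10 µM single point, 0.5% DMSO | Measured by: FRET fluorescence in CFP and YFP emission channels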
SENP8 block-2 = SENP8 (human) protease inhibition. 360,000 compounds, 0.64% hits. AID 602440. inhibition, % at 20 µM. recombinant SENP8, Nedd8 substrate fluorescence. Q96LD8; in the data active means inhibition mostly above about 40%, no sharp cut-off; inactive means mostly below about 27%
SENP8 conf = confirmation of human SENP8 protease inhibitors | AID 488912 | shares compounds with SENP7 inh | inhibition, % at 12.5 µM | 6,200 compounds, 40% hits | Recombinant SENP8, Z-RLRGG-aminoluciferin luminescence, 60 min;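 active means mean inhibition across replicates above about 50%, limit read from the data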
SENP6 conf = human SENP6 inhibition, confirmed. shares compounds with SENP7 inh. recombinant SENP6, Z-RLRGG-aminoluciferin luminescence. inhibition, % at 12.5 µM. 6,200 compounds, 58% hits
SENP7 conf = human SENP7 inhibition, confirmed; shares compounds with SENP7 inh; inhibition, % at 12.5 µM; 6,200 compounds, 69% hits; recombinant SENP7, Z-RLRGG-aminoluciferin luminescence, 40 min
Casp3 select = selectivity test for SENP inhibitors: human caspase-3 inhibition; shares compounds with SENP7 inh; purified caspase-3, Z-DEVD-aminoluciferin luminescence, 60 min; inhibition, % at 12.5 µM; 6,200 compounds, 60% hits;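 active means mean inhibition above about 50%, limit read from the data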;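 further: plate controls were enzyme with DMSO for no effect and wells without caspase-3 for full effect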
Target sequence (P42574 28-227 limits assumed): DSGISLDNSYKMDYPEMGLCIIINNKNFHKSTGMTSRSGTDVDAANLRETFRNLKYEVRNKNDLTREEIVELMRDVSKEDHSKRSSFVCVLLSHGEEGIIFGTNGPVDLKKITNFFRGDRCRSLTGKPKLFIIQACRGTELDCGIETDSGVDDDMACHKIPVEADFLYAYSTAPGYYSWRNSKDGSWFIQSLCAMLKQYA
Luc interf = luminescence interference (SENP counter-screen) | shares compounds with SENP7 inh | Pre-incubated SENP8/Z-RLRGG-aminoluciferin, luciferase luminescence interference | inhibition, % at 12.5 µM | 6,200 compounds, 39% hits;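 active means mean inhibition above about 50% when retested at one dose, limit read from the data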;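 further: plate controls were DMSO wells with completed reaction for no effect and substrate without enzyme for full effect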
Numbers without * were called inactive; · = no result given. Rows were chosen to be rich in hits. Some 2.9% of all compounds tested hit in one or more screens of this group.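 How the source made its calls, unless noted: active means mean inhibition above about 50% in the one-dose retest (limit read from the data); inactive means the rest.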

SMILES | HSP90 refold inh | SENP7 inh | SENP6 block | SENP8 block-1 | SENP1 inh | SENP8 block-2 | SENP8 conf | SENP6 conf | SENP7 conf | Casp3 select | Luc interf
c1ccc(-c2ccc(-c3nc(-c4ccncc4)no3)cc2)cc1 | -8 | 23 | 91* | 83* | -1 | -9 | 42 | 37 | 27 | 72* | 6
O=C(Nc1ccc(OCc2ccccc2)cc1)c1cccs1 | 3 | 84* | 70* | 58* | 0 | 18 | 41 | 60* | 93* | 73* | 0
CN(CC(=O)Nc1cccc(F)c1)C(=O)CN1C(=O)C2CCCCC2C1=O (stereo not given) | · | 6 | -7 | -2 | 1 | 2 | · | · | · | · | ·
O=c1oc(-c2ccccc2)nc2sc3c(c12)CCCC3 | 5 | 96* | 94* | 92* | -15 | -35 | 62* | 48 | 40 | 81* | 33
CCc1nc2ccc(C(=O)N(CC)CCN(C)C)cn2c1N(CC)C(=O)NCCc1ccccc1 | · | · | · | · | 2 | 9 | · | · | · | · | ·
Cc1cccc(C(=O)Nc2ccc(C(=O)N/N=C/c3ccc4c(c3)OCO4)cc2)c1 | -4 | -1 | -3 | 2 | -1 | -281 | · | · | · | · | ·
S=C(NCc1ccco1)Nc1ccc(Cl)cn1 | 3 | 0 | 4 | 3 | -5 | -10 | · | · | · | · | ·
O=[N+]([O-])c1ccccc1CSc1nc2ccccc2o1 | 0 | 9 | 55* | 29 | 4 | 17 | 18 | 14 | 49 | 7 | 9
CC(NC(=O)CNC(=O)c1ccccc1F)c1ccc(-n2ccnc2)cc1 (stereo not given) | · | -12 | -14 | -12 | 0 | 3 | · | · | · | · | ·
CC(C)(C)OC(=O)N1CCC(CC2CC(c3cccc(Br)c3)=NO2)(C(=O)NCC2CCCCC2)CC1 (stereo not given) | -1 | -6 | -9 | 1 | · | · | · | · | · | · | ·
CCOc1ccccc1C(=O)Nc1cccc(-c2ccc(N3CCOCC3)nn2)c1 | · | 70* | 78* | 55* | -1 | -15 | 24 | 68* | 89* | 63* | 17
CC1=NN(C(N)=S)C(=O)C1N=Nc1ccc(Cl)cc1 (stereo not given) | 5 | 77* | 89* | 86* | 3 | 33 | -1 | 72* | 35 | 30 | 14
COC(=O)c1ccnc(SCC(=O)c2ccccc2)c1 | 1 | 70* | 74* | 53* | 0 | 2 | 60* | 55* | 82* | 74* | 64*
Cc1ccc(/C=N/Nc2cccc3cccnc23)c(O)c1 | 1 | 92* | 78* | 70* | -69 | -54 | 86* | 93* | 78* | 77* | 58*
CC1(OC(=O)CCc2ccccc2)C(=O)C=C2C=C(C3CC3)OC=C2C1=O (stereo not given) | · | -4 | -10 | 5 | · | · | · | · | · | · | ·
Cc1[nH]n(-c2ccccc2)c(=O)c1C(C[N+](=O)[O-])c1ccc(F)cc1 (stereo not given) | -1 | 25 | 5 | -1 | 3 | 40 | · | · | · | · | ·
COc1cccc(NC(=O)Nc2ccc3nsnc3c2)c1 | -2 | -10 | 50* | 44 | 2 | -123 | 57* | 52* | 77* | 38 | 54*
COc1ccccc1NC(=O)NC1CCS(=O)(=O)C1 (stereo not given) | -2 | -2 | -19 | 3 | 1 | 10 | · | · | · | · | ·
Cc1c(CC(=O)N[C@@H](C)C(=O)O)c(=O)oc2cc3c(cc12)CCC(C)(C)O3 | -3 | -4 | -8 | -2 | -3 | -313 | · | · | · | · | ·
CC1CN(C(=O)COc2ccc3c(-c4ccccc4)cc(=O)oc3c2)CC(C)O1 (stereo not given) | · | 6 | -7 | 5 | -27 | -79 | · | · | · | · | ·
CC1OC(Nc2cccc3ccccc23)C(O)C(O)C1O (stereo not given) | 1 | 5 | 95* | 89* | -13 | -277 | 18 | 52* | 16 | 7 | 4
COc1ccc(Cl)cc1Nc1nnc(-c2ccncc2)s1 | 5 | 95* | 76* | 51* | -5 | -292 | -14 | 9 | -4 | 1 | -6
